# Source: PubChem (several laboratories)
# Most compounds without a hit are left out; they make up all but 2.6% or so of the library.
# HSF-1 act – HSF-1 activators, primary screen, NIH3T3-HGL cells, MG132 stress, luminescence, single point; 1.7% of 300,000 active; AID 504408, 2011; activation, % at 9 µM; NIH3T3-HGL HSF-1 luciferase reporter, 8 h; 100% = twice DMSO control signal;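 active = mean replicate activation of at least 50% with a set share of replicates each reaching 50%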;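 note: 0% = median of the neutral control wells and 100% = twice that signal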
# Mdm2 ligase inh – MDM2-luciferase reporter signal enhancers, primary screen, MDM2 E3 ligase inhibitor project, cell-based, luminescence, 1536-well. E3 ubiquitin-protein ligase Mdm2 (Homo sapiens), Q00987. signal enhancement, % at 5 µM. 0.11% of 210,000 active. cell-based MDM2 ubiquitination luciferase reporter, 2 h; 0 = plate control, 100 = twice control, blank-subtracted;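 active = signal enhancement of 30% or more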;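 note: luminescence tracks abundance of the self-degrading MDM2-luciferase fusion protein; higher signal means inhibition of MDM2 E3 ligase activity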
#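 Test system: stable mammalian line carrying autodegrading MDM2–luciferase fusion reporter; quantity: 2000 cells in each well; times: 4 h cell settling then 2 h compound exposure, 37 °C; detection: luminescence with SteadyLite reagent, 15 min at room temperature; evaluation: percent signal gain over controls, blank-subtracted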
# HSF1 inh – HSF1 inhibitors in luciferase reporter cells, primary screen, cell-based, NIH3T3, luminescence; NIH3T3-HGL HSE-luciferase, MG132-induced, luminescence 8 h; hits give low values; activity change, negative = inhibition, % at 7.5 µM (by protocol); 0.77% of 300,000 active; AID 2098, 2009;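 active = more than half of replicate wells show activity change below -50%, luminescence cut by over half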;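 note: luciferase reports HSF-1 transcriptional activity via heat shock element; 0% = median of DMSO wells and -100% = zero luminescence signal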
# Hsp70 activator – Hsp70 transcriptional activators, primary screen, cell-based, HeLa, Hsp70 promoter luciferase, luminescence, 10 µM; HeLa Hsp70 promoter luciferase reporter; scaled: vehicle 0, proteasome-inhibitor control 100%; activation, % at 10 µM; 0.04% of 200,000 active;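 active = activation above the mean across all tested compounds plus 3 SD, cutoff set per campaign, cut at about 5.5% in these data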;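 note: 100% = MG132 at 30 µM as the positive control and 0% = DMSO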
# Rad51 HR inh – human RAD51 strand exchange inhibitors, primary screen, biochemical, fluorescence. DNA repair protein RAD51 homolog 1 (Homo sapiens), Q06609. inhibition, % at 10 µM. hRad51 DNA strand exchange, fluorescence dequenching. 0.085% of 200,000 active;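 active = inhibition above 40% at the single screening dose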;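 note: 0% = DMSO control wells and 100% = blanks with heterologous ssDNA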
# Target sequence (Q06609 whole entry, looked up): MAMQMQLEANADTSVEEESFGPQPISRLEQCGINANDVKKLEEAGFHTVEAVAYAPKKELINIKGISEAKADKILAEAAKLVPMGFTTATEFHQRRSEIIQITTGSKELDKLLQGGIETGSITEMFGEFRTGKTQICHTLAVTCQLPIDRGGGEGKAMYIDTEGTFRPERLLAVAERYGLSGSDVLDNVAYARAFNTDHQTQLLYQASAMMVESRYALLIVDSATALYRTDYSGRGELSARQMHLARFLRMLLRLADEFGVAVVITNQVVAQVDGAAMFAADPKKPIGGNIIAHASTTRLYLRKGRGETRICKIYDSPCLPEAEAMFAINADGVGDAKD
#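 Test system: preformed human Rad51 ssDNA filaments. Compound dosing: single dose, 10 µM final compound. Incubation: filaments 15 min 37 °C, then compound 30 min. Technique: FRET fluorescence dequenching, excitation 485 nm, emission 520 nm. Read-out basis: percent inhibition from fluorescence, normalised to plate control and blank means. Benchmarks: plate controls and plate blanks.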
# HSV replic up – enhancers of HSV replication in host cells, fold increase, host cell viability; 0.005% of 220,000 active; maximum fold increase; HSV replication augmentation in cells; in the data active = maximum fold increase above about 1.5; tested in PC3 cells
# * marks the source's active call; other numbers are inactive results; i = inactive; . = no result given.
SMILES,HSF-1 act,Mdm2 ligase inh,HSF1 inh,Hsp70 activator,Rad51 HR inh,HSV replic up
Cc1cc(C(=O)Nc2cccc(C(=O)O)c2)oc1C,-58.7,-79.0,-52.9*,-0.4,-12.0,i
COC(=O)c1ccccc1NC(=O)CSc1nnc(-c2cccnc2)n1N,-2.7,17.9,-3.6,-0.1,44.1*,i
CC(C)Oc1ccc(C(=O)NC(=S)N2CCOCC2)cc1,-19.0,53.3*,-22.0,-0.2,.,.
COc1ccc(N(CC(=O)NC2CCCC2)C(=O)c2ccc(C)s2)cc1OC,-16.8,.,-5.7,.,.,.
O=C(Nc1ccc(C(=O)Oc2ccccc2)c(O)c1)c1ccccc1,42.4,-15.3,35.7,0.2,-0.1,.
O=C(NC(=S)Nc1cccc(Cl)c1N1CCCCC1)c1ccc2c(c1)OCCO2,-65.9,-5.2,-58.0*,-0.3,10.3,i
S=C(NCc1ccco1)N/N=C/c1ccc(Cl)cc1,94.6*,0.5,35.3,-0.1,-1.0,i
COc1ccc(-c2nc(-c3ccccn3)no2)cc1,-79.5,-93.1,-77.8*,-0.6,-0.7,i
CCN(CC)S(=O)(=O)c1ccc(N2CCN(C)CC2)c(NC(=O)COc2ccc(F)cc2Cl)c1,8.3,.,6.0,.,.,.
COc1ccccc1OCc1nnc(SCC(=O)N2CCCC2)o1,-13.0,.,-5.2,.,.,.
O=C(NC(=S)Nc1nc2ccc(F)cc2s1)c1ccco1,89.4*,0.3,47.7,-0.1,10.7,i
O=S(=O)(/N=C(/Nc1ccccn1)c1ccc(Cl)cc1)c1ccc(Cl)cc1,15.7,16.0,2.1,0.0,10.9,i
C/C(=N\NC(=O)CN1CCN(Cc2ccc(C)cc2)CC1)c1ccncc1,9.6,-11.7,-3.6,-0.3,-5.3,i
COc1ccccc1N(C(=O)c1snc(C(N)=O)c1N)C(C(=O)NC1CCCC1)c1ccc2ncccc2c1 (configuration not stated),-2.8,.,-2.9,.,.,.
Cc1ccc(CC(=O)NC2CCSC2=O)cc1 (configuration not stated),8.7,-10.2,-6.4,0.1,0.6,i
Cc1cc(S(=O)(=O)NCC(c2ccc3c(c2)OCO3)N2CCOCC2)ccc1F (configuration not stated),13.7,.,1.1,.,.,.
CN(C(=O)c1ccc(OC2CCN(Cc3ccccn3)CC2)cc1)C1CCCCC1,-64.0,.,-52.0*,.,.,.
CCN1CCN(c2ccc(NC(=O)c3ccc(Br)o3)cc2)CC1,55.7*,.,13.7,.,.,.
CC(=O)NC1C(=O)N=C(SCC(=O)NC(C)c2ccccc2)NC1=O (configuration not stated),7.2,33.6*,-6.5,-0.4,.,.
O=C(CSc1ncn[nH]1)c1cccc([N+](=O)[O-])c1,126.6*,-8.3,77.3,-0.3,-0.5,i
COC(=O)C1=C(C(=O)OC)[C@@H]2N(Cc3ccccc3)c3ccccc3[C@@]23C[C@@H](C(=O)OC)N(C(C)=O)C3=N1,-5.7,4.6,0.1,.,4.6,i
Cc1cccc(-n2cnc3c(c2=O)c2nc4ccccc4nc2n3Cc2ccco2)c1,104.4*,.,101.4,.,1.3,i
O=C1ON=C(c2ccccc2)/C1=C\c1ccco1,-14.7,-8.5,0.8,.,4.9,i
O=C(Nc1ccc(NC(=O)c2ccco2)nc1)c1ccco1,3.2,-61.5,14.8,-0.4,-0.2,i
O=C(COc1ccc(CO)cc1Cl)Nc1ccc(F)cc1,54.7*,-9.6,33.7,0.1,4.3,i
SMILES,HSF-1 act,Mdm2 ligase inh,HSF1 inh,Hsp70 activator,Rad51 HR inh,HSV replic up
O=C(O)CCSc1nnc(-c2ccc3c(c2)OCO3)o1,-59.6,-25.0,-52.1*,-0.3,2.1,i
COc1ccccc1OCc1cc(-c2ccccc2)no1,53.0*,-3.4,27.8,0.1,19.9,i
COc1ccc(CN2CCC(=O)N([C@H](CO)Cc3ccccc3)CC2)cc1OC,-11.8,.,-2.3,.,.,.
Cc1cc(C(=O)OCC(=O)N(CC(C)C)c2c(N)n(Cc3ccccc3)c(=O)[nH]c2=O)c(C)o1,-8.0,.,1.8,.,.,.
COc1ccc(CC2(CO)CCN(Cc3cc4ccccc4o3)CC2)cc1,-6.8,-11.4,5.0,-0.3,11.9,i
CN(CCN1CCOCC1)C(=O)c1cc(COc2ccc(F)c(F)c2)on1,21.1,.,11.9,.,.,.
CCCn1c(SCc2nc3sc(C)c(C)c3c(=O)[nH]2)nc2ccccc2c1=O,113.8*,-15.1,61.0,0.5,-3.8,i
CCN(CC)c1ccc(NC(=O)COC(=O)COc2ccccc2[N+](=O)[O-])cc1,-15.1,2.2,-5.7,0.2,7.7,i
